Source: ChEMBL document CHEMBL4346679, “N, N', N″-trisubstituted guanidines: Synthesis, characterization and evaluation of their leishmanicidal activity” (Eur J Med Chem, 2019)
Active and inactive are the calls of the source. The calls are words filed in the database; no cut-off is given here.

Key:
Leishmania amazonensis [1] = assay: Antileishmanial activity against promastigote stage of Leishmania amazonensis MPRO/BR/1972/M1841-LV-79 assessed as parasite growth inhibition after 72 hrs by MTT assay; format: functional, organism-based; details: MPRO/BR/1972/M1841-LV-79, 72 h
Method in brief: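 Promastigotes at 1 × 10^7/mL in LIT + 10% FBS were exposed 72 h at 28 °C to ten concentrations, 0.5–100 µM (final DMSO 0.1%). Viability was read by MTT, with formazan dissolved in SDS-HCl and absorbance at 570 nm. Run in triplicate; IC50 from nonlinear regression.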

[2] = Safety index, ratio of CC50 for mouse peritoneal macrophage to IC50 for promastigote stage of Leishmania amazonensis MPRO/BR/1972/M1841-LV-79; format: toxicity; details: read-out: Ratio CC50/IC50
Leishmania amazonensis [3] = assay: Antileishmanial activity against Leishmania amazonensis MPRO/BR/1972/M1841-LV-79 amastigotes infected in mouse peritoneal macrophages assessed as parasite growth inhibition after 24 hrs by Giemsa staining-based microscopic method; format: functional, organism-based; details: MPRO/BR/1972/M1841-LV-79, 24 h
Method in brief: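 Peritoneal macrophages (3 × 10^5/well on coverslips, RPMI 1640 + 10% FBS) adhered 4 h at 37 °C, 5% CO2, then infected with stationary-phase promastigotes at 5:1 for 4 h. After washing, cells were cultured 18 h, then treated 24 h with compounds or reference drugs. Cells were methanol-fixed and Giemsa-stained. Infection index = % infected macrophages × mean amastigotes per infected cell. IC50 was fitted by regression.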

[4] = Cytotoxicity against mouse peritoneal macrophages assessed as decrease in cell viability after 24 hrs by MTT assay; format: cell-based, Peritoneal macrophage
Method in brief: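 Peritoneal macrophages (1 × 10^5/well) in RPMI 1640 with 10% FBS, 25 mM HEPES and 2 mM L-glutamine were pre-incubated 4 h. They were then exposed to compounds for 24 h at 37 °C, 5% CO2. Viability was read by MTT; CC50 determined.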

[5] = Safety index, ratio of CC50 for mouse peritoneal macrophages to IC50 for Leishmania amazonensis MPRO/BR/1972/M1841-LV-79 amastigotes infected in mouse peritoneal macrophages; format: toxicity; details: read-out: Ratio CC50/IC50
Leishmania amazonensis [6] = assay: Antileishmanial activity against Leishmania amazonensis MPRO/BR/1972/M1841-LV-79 amastigotes infected in mouse peritoneal macrophages assessed as reduction in number of intracellular amastigotes at 25 uM after 72 hrs by Giemsa staining-based microscopic method relative to control; format: functional; set-up: scale not given: the % may be the effect or the level left
Method in brief: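 Infected peritoneal macrophages were treated with 25 µM of each compound, pentamidine or AmpB for 72 h. The infection index (% infected macrophages × amastigotes per infected macrophage) was compared with untreated infected cells. Data are given as mean ± SD.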

[7] = Mutagenicity in Swiss albino mouse assessed as frequency of micronucleated reticulocytes per 2000 cells at 25 mg/kg administered via gavage by acridine orange staining-based micronucleus test; format: toxicity, organism-based; details: in vivo, po
Method in brief: (§1)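 Male Swiss albino mice (30 ± 4 g, 5 per group) were dosed by gavage at 25, 50 or 100 mg/kg. Controls: 0.5% hydroxyethylcellulose (negative) and ip cyclophosphamide 50 mg/kg (positive). Peripheral blood was placed on acridine orange (1 mg/mL) pre-stained slides heated at 70 °C. Fluorescence microscopy used 488 nm light; micronucleated cells were counted among 2000 reticulocytes per animal.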

Mus musculus [8] = assay: Mutagenic index, ratio of test compound effect to hydroxyethylcellulose effect for Swiss albino mouse assessed as frequency of micronucleated reticulocytes per 2000 cells at 25 mg/kg administered via gavage; format: organism-based; details: in vivo, po
Method in brief: (§2)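 Male Swiss albino mice (5 per group) received 25, 50 or 100 mg/kg by gavage. The negative control got 0.3 mL of 0.5% hydroxyethylcellulose; the positive control got cyclophosphamide 50 mg/kg ip. Micronucleated reticulocytes were counted per 2000 cells on acridine orange-stained slides. MI = treated MNRET ÷ negative-control MNRET.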

[9] = Mutagenicity in Swiss albino mouse assessed as frequency of micronucleated reticulocytes per 2000 cells at 100 mg/kg administered via gavage by acridine orange staining-based micronucleus test; format: toxicity, organism-based; details: in vivo, po; method in brief: as §1
Mus musculus [10] = assay: Mutagenic index, ratio of test compound effect to hydroxyethylcellulose effect for Swiss albino mouse assessed as frequency of micronucleated reticulocytes per 2000 cells at 50 mg/kg administered via gavage; format: organism-based; details: in vivo, po; method in brief: as §2
Mus musculus [11] = assay: Mutagenic index, ratio of test compound effect to hydroxyethylcellulose effect for Swiss albino mouse assessed as frequency of micronucleated reticulocytes per 2000 cells at 100 mg/kg administered via gavage; format: organism-based; details: in vivo, po; method in brief: as §2
[12] = Mutagenicity in Swiss albino mouse assessed as frequency of micronucleated reticulocytes per 2000 cells at 50 mg/kg administered via gavage by acridine orange staining-based micronucleus test; format: toxicity, organism-based; details: in vivo, po; method in brief: as §1
Leishmania amazonensis [13] = assay: Antileishmanial activity against promastigote stage of Leishmania amazonensis MPRO/BR/1972/M1841-LV-79 infected in Balb/c mouse assessed as reduction in parasitic load at 0.25 mg/kg, ip administered once daily for 15 days by limiting dilution method relative to control; format: functional; set-up: scale not given: the % may be the effect or the level left
Method in brief: (§3)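 Footpad-infected female BALB/c mice (1 × 10^7 parasites/mL promastigotes; 5 per group) were treated from six weeks post-infection. Dosing was daily ip for 15 days: 0.13 or 0.25 mg/kg/day (PBS, 0.1% DMSO), AmpB 2 mg/kg/day, or PBS vehicle. Skin-lesion parasite burden was quantified after treatment by limiting dilution and compared with untreated infected mice. Data are mean ± SD.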

[14] = Renal toxicity in Balb/c mouse infected with promastigote stage of Leishmania amazonensis MPRO/BR/1972/M1841-LV-79 assessed as change in plasma creatinine level at 0.13 to 0.25 mg/kg, ip administered once daily for 15 days measured post-last dose; format: organism-based; details: in vivo, 360 h
Method in brief: (§4)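 Female BALB/c mice (4 weeks old, 5 per group) were infected in the left hind footpad with 1 × 10^7 parasites/mL of infective promastigotes. After six weeks they received daily ip doses for 15 days: 0.13 or 0.25 mg/kg/day (from DMSO stock in PBS, 0.1% DMSO), AmpB 2 mg/kg/day in sterile water, or PBS. Controls were untreated infected and uninfected mice. At end of treatment, plasma bilirubin, AST, ALT, ALP, urea and creatinine were measured with commercial kits.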

Leishmania amazonensis [15] = assay: Antileishmanial activity against promastigote stage of Leishmania amazonensis MPRO/BR/1972/M1841-LV-79 infected in Balb/c mouse assessed as reduction in parasitic load at 0.13 mg/kg, ip administered once daily for 15 days by limiting dilution method relative to control; format: functional; set-up: scale not given: the % may be the effect or the level left; method in brief: as §3
Leishmania amazonensis [16] = assay: Antileishmanial activity against promastigote stage of Leishmania amazonensis MPRO/BR/1972/M1841-LV-79 infected in Balb/c mouse assessed as decrease in plasma alkaline phosphatase level at 0.13 to 0.25 mg/kg, ip administered once daily for 15 days measured post-last dose; format: functional, organism-based; method in brief: as §4
Leishmania amazonensis [17] = assay: Antileishmanial activity against promastigote stage of Leishmania amazonensis MPRO/BR/1972/M1841-LV-79 infected in Balb/c mouse assessed as increase in plasma bilirubin level at 0.13 to 0.25 mg/kg, ip administered once daily for 15 days measured during compound dosing; format: functional, organism-based
[18] = Toxicity in Balb/c mouse infected with promastigote stage of Leishmania amazonensis MPRO/BR/1972/M1841-LV-79 assessed as change in body weight at 0.13 to 0.25 mg/kg, ip administered once daily for 15 days measured during compound dosing; format: organism-based; details: in vivo, 360 h
[19] = Renal toxicity in Balb/c mouse infected with promastigote stage of Leishmania amazonensis MPRO/BR/1972/M1841-LV-79 assessed as change in plasma urea level at 0.13 to 0.25 mg/kg, ip administered once daily for 15 days measured post-last dose; format: organism-based; details: in vivo, 360 h; method in brief: as §4
Leishmania amazonensis [20] = assay: Antileishmanial activity against promastigote stage of Leishmania amazonensis MPRO/BR/1972/M1841-LV-79 infected in Balb/c mouse assessed as decrease in plasma alanine aminotransferase level at 0.13 to 0.25 mg/kg, ip administered once daily for 15 days measured post-last dose; format: functional, organism-based; method in brief: as §4
Leishmania amazonensis [21] = assay: Antileishmanial activity against promastigote stage of Leishmania amazonensis MPRO/BR/1972/M1841-LV-79 infected in Balb/c mouse assessed as decrease in plasma aspartate aminotransferase level at 0.13 to 0.25 mg/kg, ip administered once daily for 15 days measured post-last dose; format: functional, organism-based; method in brief: as §4
Leishmania amazonensis [22] = assay: Antileishmanial activity against promastigote stage of Leishmania amazonensis MPRO/BR/1972/M1841-LV-79 infected in Balb/c mouse assessed as reduction in volume of foot lesions at 0.13 to 0.25 mg/kg, ip administered once daily for 15 days measured every 5 days during compound dosing by caliper method; format: functional, organism-based
Method in brief: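 Infected BALB/c mice (5 per group) were dosed daily ip for 15 days, starting six weeks after footpad inoculation: 0.13 or 0.25 mg/kg/day, AmpB 2 mg/kg/day, or PBS. Foot lesion thickness was measured with a dial caliper every 5 days.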

SMILES | IC50 (Leishmania amazonensis [1]) [µM] | selectivity ratio [2] | IC50 (Leishmania amazonensis [3]) [µM] | CC50 at 24 h [4] [µM] | selectivity ratio [5] | Activity (Leishmania amazonensis [6]) [%] | also measured
CC(C)(C)c1ccc(N/C(=N\C(=O)c2ccccc2)NCc2ccccc2)cc1 | 25.9 | 43.2 | 17.2 | 1120 | 65 |  | 
O=C(/N=C(/NCc1ccccc1)Nc1ccc(F)cc1)c1ccccc1 | 21.9 | 39.5 | 19 | 866 | 45.5 | 70 | 
O=C(/N=C(/NCc1ccccc1)Nc1ccccc1)c1ccccc1 | 22.6 | 1.6 |  | 35.9 |  |  | 
N=C(N)c1ccc(OCCCCCOc2ccc(C(=N)N)cc2)cc1 [PENTAMIDINE] | 7.6 | 4.7 | 5.07 | 35.7 | 7 | 81 | 
Cc1ccc(N/C(=N\C(=O)c2ccccc2)NCc2ccccc2)cc1 | 20.9 | 41.9 | 24.2 | 876 | 36.2 |  | 
O=C(/N=C(/NCc1ccccc1)Nc1ccc([N+](=O)[O-])cc1)c1ccccc1 | 11.5 | 69.7 | 22.1 | 802 | 36.4 |  | 
O=C(/N=C(/NCc1ccccc1)Nc1ccc(I)cc1)c1ccccc1 | 15.9 | 38.9 | 7.1 | 619 | 87.1 | 78 | Activity [7]: 3; Ratio (Mus musculus [8]): 0.6; Activity [9]: 6; Ratio (Mus musculus [10]): 1; Ratio (Mus musculus [11]): 1.2; Activity [12]: 5
COc1ccc(N/C(=N\C(=O)c2ccccc2)NCc2ccccc2)cc1 | 25.4 | 32.9 | 21.1 | 837 | 39.6 |  | 
O=C(/N=C(/NCc1ccccc1)Nc1ccc(Cl)cc1)c1ccccc1 | 19.7 | 42 | 41.2 | 827 | 20.1 | 19 | 
O=C(/N=C(/NCc1ccccc1)Nc1ccc(Br)cc1)c1ccccc1 | 19.6 | 37.7 | 5.6 | 738 | 132 | 86 | Activity [7]: 7; Ratio (Mus musculus [8]): 1.4; Activity (Leishmania amazonensis [13]): 60%; Activity [14]: Non-Toxic; Activity (Leishmania amazonensis [15]): 46%; Activity (Leishmania amazonensis [16]): Active; Activity (Leishmania amazonensis [17]): Active; Activity [9]: 6; Activity [18]: Non-Toxic; Activity [19]: Non-Toxic; Activity (Leishmania amazonensis [20]): Active; Ratio (Mus musculus [10]): 1.6; Ratio (Mus musculus [11]): 1.2; Activity (Leishmania amazonensis [21]): inactive; Activity (Leishmania amazonensis [22]): Active; Activity [12]: 8
O=C(/N=C(/NCc1ccccc1)Nc1ccc(C(F)(F)F)cc1)c1ccccc1 | 6.8 | 2.7 | 21.4 | 18.6 | 0.8 |  | 
